Format in all cases: functional, cell-based
In one test the test system is T-24. As to the kind of experiment: Antiproliferative activity against human T24 cells at 20 ug/ml after 48 hrs by MTT assay.
A further test deals with HCT-116. The experiment in a line: Antiproliferative activity against human HCT116 cells at 20 ug/ml after 48 hrs by MTT assay.
The subject of test [1] is HeLa. The experiment in a line: Antiproliferative activity against human HeLa cells at 20 ug/ml after 48 hrs by MTT assay.
Test [2] relates to SH-SY5Y. As to the kind of experiment: Antiproliferative activity against human SH-SY5Y cells at 20 ug/ml after 48 hrs by MTT assay.
Test [3] relates to U-251. The experiment in a line: Antiproliferative activity against human U251 cells at 20 ug/ml after 48 hrs by MTT assay.
The subject of the next test is H4. The experiment in a line: Antiproliferative activity against human H4 cells at 20 ug/ml after 48 hrs by MTT assay.
The test system of test [4] is A549. As to the kind of experiment: Antiproliferative activity against human A549 cells at 20 ug/ml after 48 hrs by MTT assay.
For test [5], the system named is SH-SY5Y. As to the kind of experiment: Antiproliferative activity against human SH-SY5Y cells after 48 hrs by MTT assay. The method in brief:
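SH-SY5Y cells were grown in DMEM with 10% FBS at 37 °C and 5% CO2, seeded at 10^4 cells/well and left to attach overnight. Cells were exposed to serial dilutions from a 10 mg/mL DMSO stock (vehicle 0.2% DMSO) for 4 h at 37 °C, then grown 48 h in fresh DMEM. MTT (0.5 mg/mL) was added for 3 h in the dark, formazan dissolved in DMSO, and absorbance read at 540 nm.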

Test [6] concerns U-251. The experiment in a line: Antiproliferative activity against human U251 cells after 48 hrs by MTT assay. The settings on record: U-251, 48 h. The method in brief: (§1)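 H4 and U251 glioma cells were maintained in MEM-EBSS with 10% FBS at 37 °C and 5% CO2. Cells were plated at 10^4 per well and attached overnight. They were treated 4 h with serially diluted compound (DMSO stock 10 mg/mL; vehicle 0.2% DMSO), then given fresh DMEM for 48 h. MTT (0.5 mg/mL) was added for 3 h, DMSO used to solubilise, and A540 read. IC50 reported.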

Test [7] is described as follows: Antiproliferative activity against human H4 cells after 48 hrs by MTT assay. Particulars: H4, 48 h. The method in brief: as §1
For test [8], the system named is HeLa. The experiment in a line: Antiproliferative activity against human HeLa cells after 48 hrs by MTT assay. The method in brief: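 HeLa cells were grown in RPMI 1640 with 10% FBS at 37 °C and 5% CO2 and seeded at 10^4 per well overnight. Serial dilutions (DMSO stock 10 mg/mL; vehicle 0.2% DMSO) were applied for 4 h at 37 °C, then the medium was replaced with fresh DMEM for 48 h. MTT (0.5 mg/mL) was added for 3 h in the dark, formazan dissolved in DMSO, and absorbance read at 540 nm. IC50 reported.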

For test [9], the system named is A549. As to the kind of experiment: Antiproliferative activity against human A549 cells after 48 hrs by MTT assay. The settings on record: A549, 48 h. The method in brief:
(§2)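 A549, T24 and HCT116 cells were grown in McCoy's 5A with 10% FBS at 37 °C and 5% CO2. Cells were seeded at 10^4 per well and attached overnight. They were exposed for 4 h to serial dilutions (DMSO stock 10 mg/mL; vehicle 0.2% DMSO), then grown 48 h in fresh DMEM. MTT (0.5 mg/mL) was added for 3 h, formazan dissolved in DMSO, and A540 read. IC50 reported.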

A short description of test [10]: Antiproliferative activity against human HCT116 cells after 48 hrs by MTT assay. The settings on record: HCT-116, 48 h. In short, it runs like this: as §2
Test [11] can be described thus: Antiproliferative activity against human T24 cells after 48 hrs by MTT assay. Particulars: T-24, 48 h. In short, it runs like this:
as §2

Five compounds from ChEMBL document CHEMBL3758071, “Phomanolides A and B from the Fungus Phoma sp.: Meroterpenoids Derived from a Putative Tropolonic Sesquiterpene via Hetero-Diels-Alder Reactions” (J Nat Prod, 2015) can be followed below.

Activity calls are given as the source filed them. No cut-off for these calls is given here.

As for `C/C1=C/CC(C)(C)[C@@H]2O[C@H]2C[C@@]2(C)O[C@@H]2C[C@@H]1O`, the result with T-24, with HCT-116, in the test with HeLa [1], with SH-SY5Y [2], in the test with U-251 [3] and in the test on H4 was inactive. For the same compound, the outcome in the test on A549 [4] was inactive.
For the compound `Cn1nnc2c(C(N)=O)ncn2c1=O` [TEMOZOLOMIDE], the IC50 in the test on SH-SY5Y [5] was over 100 µM; in the test with U-251 [6] it was over 100000 nM; in [7], over 100000 nM.
For the compound `CC1=CC(=O)O[C@@]12C[C@H]1C[C@H](O)[C@@]3(C)Oc4cc(O)cc(C)c4C[C@H]3CC(C)(C)/C=C/C[C@]1(C)O/C2=C\C(=O)O`, the values for the IC50 in the test on SH-SY5Y [5] and in the test with HeLa [8] were 81.1 µM and 14.3 µM, respectively.
For `C/C1=C/CC(C)(C)/C=C/C[C@]2(C)OC3=CC(=O)O[C@]4(C)CC(=O)O[C@]34C[C@H]2C[C@@H]1O`, the outcome in the test with T-24, with HCT-116, with HeLa [1], with SH-SY5Y [2], in the test with U-251 [3] and in the test on H4 was inactive. Moreover, the result in the test with A549 [4] was inactive.
Turning to `Cc1cc(=O)c(O)cc2c1C[C@H]1CC(C)(C)/C=C/C[C@]3(C)Oc4cc(O)c(=O)cc(C)c4C[C@H]3C[C@H](O)[C@@]1(C)O2`, the half-maximal inhibitory concentration (IC50) with A549 [9] came to 30.6 nM; with SH-SY5Y [5], 0.08 µM; in the test on HeLa [8] it was 0.0082 µM; in test [10] it was 31.2 nM; in test [11], 12.5 nM; with U-251 [6], 100 nM. Moreover, in [7], half-maximal inhibition (IC50) required 130 nM.
